Measurements as given in ChEMBL document CHEMBL1146656, “The monoethyl ester of meconic acid is an active site inhibitor of HCV NS5B RNA-dependent RNA polymerase” (Bioorg Med Chem Lett, 2004).

Columns and labels:
Hepatitis C virus = assay: Tested for inhibition of HCV RNA replication in a cell-basedassay; No significant inhibition; format: functional, organism-based, Hepacivirus hominis
[1] = biological target: T1, RNA-directed RNA polymerase (Hepacivirus hominis, UniProt O39930); assay: Inhibitory potency against NS5B HCV polymerase
T1 sequence (O39930 whole entry, the tested form may be a part): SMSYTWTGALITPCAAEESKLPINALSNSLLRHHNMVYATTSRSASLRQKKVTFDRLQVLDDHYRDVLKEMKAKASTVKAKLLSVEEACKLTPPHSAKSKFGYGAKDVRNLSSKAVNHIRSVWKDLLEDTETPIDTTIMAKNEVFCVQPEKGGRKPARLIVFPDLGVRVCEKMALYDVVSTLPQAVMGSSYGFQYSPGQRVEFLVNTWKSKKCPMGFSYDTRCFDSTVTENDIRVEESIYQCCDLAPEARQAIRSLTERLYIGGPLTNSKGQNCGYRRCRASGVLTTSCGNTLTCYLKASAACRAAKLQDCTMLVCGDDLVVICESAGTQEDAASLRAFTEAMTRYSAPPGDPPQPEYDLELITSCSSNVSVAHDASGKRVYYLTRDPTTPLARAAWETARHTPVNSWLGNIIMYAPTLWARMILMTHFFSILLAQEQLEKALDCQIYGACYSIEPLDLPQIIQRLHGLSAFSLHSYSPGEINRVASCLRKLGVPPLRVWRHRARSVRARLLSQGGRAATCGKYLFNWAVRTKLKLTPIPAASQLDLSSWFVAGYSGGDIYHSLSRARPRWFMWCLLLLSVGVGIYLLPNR
Outline: (§1)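 NS5BΔC55 (C-terminal 55-residue truncation) expressed in E. coli and purified to homogeneity, used at 5 nM in 20 mM Tris/HCl pH 7.5, 0.05% Triton X-100, 2% glycerol, 50 mM NaCl, 1 mM DTT, 5 mM MgCl2. Enzyme preincubated 20 min at 23 °C with poly(rA)/oligo(rU) (20 µg/mL final). Started with 10 µM 3H-UTP, 30 min at 23 °C. Acid-insoluble radioactivity counted. IC50 from three-parameter logistic fit; mean of 2–4 experiments.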

[2] = biological target: T1, RNA-directed RNA polymerase; assay: Inhibitory potency of compound in presence of Mg2+ ion against NS5B HCV polymerase
Outline: as §1, with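 “NS5B with C-terminal” for “NS5BΔC55 (C-terminal”, “truncation (ΔC55),” for “truncation)”, “purified;” for “purified to homogeneity, used at”, “nM enzyme” for “nM”, “measured;” for “counted.”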

[3] = biological target: T1, RNA-directed RNA polymerase; assay: Inhibitory potency of compound in presence of Mn2+ ion against NS5B HCV polymerase
[4] = biological target: T1, RNA-directed RNA polymerase; assay: Ability of compound to displace [3H]-DKA from NS5B HCV polymerase by 50%

Structure (SMILES)	EC50 (Hepatitis C virus) [µM]	IC50 [1] [µM]	IC50 [2] [µM]	IC50 [3] [µM]	DC50 [4] [µM]
CCN(CC)C(=O)c1cc(=O)c(O)c(C(=O)O)o1	> 50	> 100	–	–	–
O=C(O)c1occc(=O)c1O	> 50	51	–	–	–
O=C(O)c1cc(=O)c(O)c(C(=O)O)o1	50	> 100	> 100	18	–
CCOC(=O)c1cc(=O)c(O)c(C(=O)O)o1	> 50	2.25	2.25	0.165	1.2
COC(=O)c1oc(C(=O)O)cc(=O)c1O	> 50	> 100	–	–	–
O=C(O)c1oc(COCc2ccccc2)cc(=O)c1O	> 50	> 100	–	–	–
CCOC(=O)c1cc(=O)c(O)c(C(=O)OCC)o1	> 50	> 100	> 100	4	–
O=C(O)C(=O)/C=C(\O)c1ccccc1	> 50	–	–	–	0.3
CCOC(=O)c1cc(=O)c(O)co1	> 50	> 100	–	–	–
CCNC(=O)c1cc(=O)c(O)c(C(=O)O)o1	> 50	24	–	–	–
CCOCc1cc(=O)c(O)c(C(=O)O)o1	> 50	16.2	16.2	0.8	–
CC(C)(C)OC(=O)c1cc(=O)c(O)c(C(=O)O)o1	> 50	36	–	–	–
O=C(O)c1oc2ccccc2c(=O)c1O	> 50	–	23	1.9	–
